# Test results published in ChEMBL document CHEMBL4138255, “Discovery of a Slow Tight Binding LPA1 Antagonist (ONO-0300302) for the Treatment of Benign Prostatic Hyperplasia” (ACS Med Chem Lett, 2017).
# Activity calls are given as the source filed them. The calls are words filed in the database; no cut-off is given here.
# Assays:
# [1] = biological target: T1, Lysophosphatidic acid receptor 1 (Homo sapiens, UniProt Q92633); experiment: Antagonist activity at recombinant human LPA1 expressed in CHO cells assessed as reduction in LPA-induced intracellular calcium level pretreated followed by LPA addition by Fura-2-AM dye based fluorescence assay; format: functional, cell-based
# In short: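 LPA-induced Ca²⁺ mobilization in CHO cells stably expressing the LPA1 receptor, with 10 min incubation. IC50 was obtained by nonlinear regression of 4-point dose–response curves, with 95% confidence intervals.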
# [2] = Half life in rat microsomes in presence of NADPH; format: ADME, Microsome
# [3] = Half life in human microsomes in presence of NADPH; format: ADME, Microsome
# [4] = system: Rattus norvegicus; experiment: Inhibition of LPA-induced increase of intraurethral pressure in rat at 3 mg/kg, po measured after 6 hrs relative to control; format: functional
# In short: (§1)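 Conscious rats were given compound or vehicle (20% STPG) orally, 3 mg/kg. At 1, 3, 6, 9, 12, 18 or 24 h, LPA (300 μg/kg) was injected i.v. and intraurethral pressure was measured under short-term anesthesia. Inhibition was calculated versus vehicle. ID50 was determined from oral dose–response at 1 h.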
# [5] = system: Rattus norvegicus; experiment: Inhibition of LPA-induced increase of intraurethral pressure in rat at 3 mg/kg, po measured after 3 hrs relative to control; format: functional; in short: as §1
# [6] = biological target: T1, Lysophosphatidic acid receptor 1; experiment: Binding affinity to recombinant human LPA1 expressed in CHO cell membranes measured after 0.5 hrs by scintillation counting method; conditions: for Bmax: tested as the 3H-labelled form
# [7] = biological target: T1, Lysophosphatidic acid receptor 1; experiment: Binding affinity to recombinant human LPA1 expressed in CHO cell membranes measured after 1 hr by scintillation counting method; conditions: for Bmax: tested as the 3H-labelled form
# [8] = biological target: T1, Lysophosphatidic acid receptor 1; experiment: Binding affinity to recombinant human LPA1 expressed in CHO cell membranes measured after 2 hrs by scintillation counting method; conditions: for Bmax: tested as the 3H-labelled form
# [9] = biological target: T1, Lysophosphatidic acid receptor 1; experiment: Binding affinity to recombinant human LPA1 expressed in CHO cell membranes measured after 4 hrs by scintillation counting method; conditions: for Bmax: tested as the 3H-labelled form
# [10] = biological target: T1, Lysophosphatidic acid receptor 1; experiment: Binding affinity to recombinant human LPA1 expressed in CHO cell membranes measured after 2 hrs at 4 degC by scintillation counting method
# [11] = biological target: T1, Lysophosphatidic acid receptor 1; experiment: Binding affinity to recombinant human LPA1 expressed in CHO cell membranes measured after 2 hrs at room temperature by scintillation counting method
# [12] = biological target: T1, Lysophosphatidic acid receptor 1; experiment: Binding affinity to recombinant human LPA1 expressed in CHO cell membranes measured after 2 hrs at 37 degC by scintillation counting method
# [13] = system: Rattus norvegicus; experiment: Inhibition of LPA-induced increase of intraurethral pressure in po dosed rat measured after 1 hr; format: functional; conditions: for ED50: read-out: ID50 (the source's name); in short: as §1
# [14] = system: Rattus norvegicus; experiment: Inhibition of LPA-induced increase of intraurethral pressure in po dosed rat measured after 6 hrs; format: functional; in short: as §1
# [15] = Total clearance in rat at 1 mg/kg, iv; format: ADME, organism-based; conditions: in vivo
# [16] = system: Rattus norvegicus; experiment: Inhibition of LPA-induced increase of intraurethral pressure in rat at 3 mg/kg, po measured after 1 hr relative to control; format: functional; in short: as §1
# [17] = system: Canis familiaris; experiment: Inhibition of LPA-induced increase of intraurethral pressure in dog at 1 to 3 mg/kg, po measured up to 24 hrs; format: functional, organism-based; conditions: Canis lupus familiaris
# In short: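 Conscious dogs were dosed orally at 1 or 3 mg/kg. LPA (300 μg/kg i.v.) was injected at 0.5, 1, 2, 4, 6, 9, 12 and 24 h, and intraurethral pressure was measured in conscious animals. Response was expressed as % of each dog's predose (0 h) IUP.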
# [18] = system: Rattus norvegicus; experiment: Inhibition of LPA-induced increase of intraurethral pressure in rat at 3 mg/kg, po measured at 18 hrs relative to control; format: functional; in short: as §1
# [19] = system: Canis familiaris; experiment: Inhibition of LPA-induced increase of intraurethral pressure in dog at 1 mg/kg, po measured after 24 hrs relative to control; format: functional; conditions: Canis lupus familiaris
# [20] = biological target: T1, Lysophosphatidic acid receptor 1; experiment: Antagonist activity at recombinant human LPA1 expressed in CHO cell […] pretreated for 24 hrs prior to Fura-2-AM dye addition for 1 hr followed by LPA stimulation measured after 3 mins by fluorescence assay; format: functional, cell-based
# In short: (§2)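 Ca²⁺ mobilization in CHO cells stably expressing LPA1. Compound was added at cell seeding and incubated 24 h, and was held at the same concentration through Ca²⁺-indicator loading and LPA stimulation. In the wash-out variant, compound was removed before LPA stimulation. IC50 was obtained with 95% confidence intervals.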
# [21] = biological target: T1, Lysophosphatidic acid receptor 1; experiment: Antagonist activity at recombinant human LPA1 expressed in CHO cell […] pretreated for 24 hrs prior to Fura-2-AM dye addition for 1 hr followed by compound washout and subsequent LPA stimulation measured after 3 mins by fluorescence assay; format: functional, cell-based; in short: as §2
# [22] = biological target: Lysophosphatidic acid receptor 1 (Rattus norvegicus) (UniProt P61794); experiment: Antagonist activity at LPA1 in CD(SD)IGS rat urethra assessed as inhibition of LPA-induced urethra contraction at 1 uM pretreated for 30 mins followed by LPA addition; format: functional
# In short: (§3)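 Isolated rat urethra. Contraction to 10 μM LPA was recorded as 100% control. Medium was exchanged, then 1 μM test compound was added for 30 min and contraction to 10 μM LPA recorded. Tissue was washed with compound-free medium three times every 10 min before each LPA re-challenge, two wash-out rounds. Expressed as % inhibition, mean ± SD, n = 3.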
# [23] = biological target: Lysophosphatidic acid receptor 1 (Rattus norvegicus) (UniProt P61794); experiment: Antagonist activity at LPA1 in CD(SD)IGS rat urethra assessed as inhibition of LPA-induced urethra contraction at 1 uM pretreated for 30 mins prior to LPA addition followed by compound washout every 10 minutes for 2 times and subsequent LPA stimulation; format: functional; in short: as §3
# [24] = system: Rattus norvegicus; experiment: Inhibition of LPA-induced increase of intraurethral pressure in rat at 3 mg/kg, po measured up to 12 hrs relative to control; format: functional; in short: as §1
# T1 sequence (Q92633 whole entry): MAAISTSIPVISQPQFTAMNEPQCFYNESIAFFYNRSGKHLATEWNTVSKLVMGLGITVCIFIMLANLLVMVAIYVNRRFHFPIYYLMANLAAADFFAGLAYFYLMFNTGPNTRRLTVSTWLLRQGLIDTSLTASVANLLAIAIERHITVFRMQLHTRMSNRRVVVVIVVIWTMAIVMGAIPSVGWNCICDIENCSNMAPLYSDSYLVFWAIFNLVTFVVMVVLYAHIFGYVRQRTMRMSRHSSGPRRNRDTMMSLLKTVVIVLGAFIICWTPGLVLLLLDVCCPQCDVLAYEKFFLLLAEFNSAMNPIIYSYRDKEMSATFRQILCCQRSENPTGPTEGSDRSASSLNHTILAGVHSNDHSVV
# Lysophosphatidic acid receptor 1 (Rattus norvegicus), sequence (P61794 whole entry): as the sequence (Q92633 whole entry) above, with I4A, I8S, P22Q, H40Y, I61V, E193D, N194H, I269V, S331N, T335N counted along it
compound,measurement,setting,value
COc1cc([C@@H](O)[C@@H](CCCc2ccsc2)Cn2ccc(CCC(=O)O)c2)cc(OC)c1C,IC50,[1],38 nM
same,half-life,[2],< 0.25 h
same,half-life,[3],1.1 h
same,inhibition,[4],inactive
same,inhibition in vivo at 3 mg/kg,[5],70%
[3H]C(CN(Cc1ccc(CC(=O)O)cc1)C(=O)c1cc(OC)c(C)c(OC)c1)C([3H])c1ccccc1 (stereo not given),Kd,[6],8.12 nM
same,Kd,[7],6.54 nM
same,Kd,[8],5.96 nM
same,Kd,[9],10.2 nM
COc1cc([C@@H](O)[C@@H](CCCc2ccccc2)Cn2cc(CC(=O)O)cn2)cc(OC)c1C,IC50,[1],30 nM
COc1cc([C@@H](O)[C@@H](CCCc2ccccc2)Cn2ccc(C(=O)O)c2)cc(OC)c1C,IC50,[1],120 nM
[3H]C(C(=O)O)C([3H])c1ccn(C[C@H](CC2Cc3ccccc3C2)[C@H](O)c2cc(OC)c(C)c(OC)c2)c1 (stereo not given in full),Kd,[6],2.34 nM
same,Kd,[7],1.26 nM
same,Kd,[8],0.74 nM
same,Kd,[9],0.49 nM
same,Kd,[10],22.5 nM
same,Kd,[11],0.74 nM
same,Kd,[12],0.34 nM
COc1cc([C@@H](O)[C@@H](CCCc2ccccc2)Cn2ccc(CCC(=O)O)n2)cc(OC)c1C,IC50,[1],40 nM
COc1cc([C@@H](O)[C@@H](CCCc2ccccc2)Cn2ccc(CC(=O)O)c2)cc(OC)c1C,IC50,[1],13 nM
same,half-life,[2],< 0.25 h
same,half-life,[3],0.817 h
same,ED50,[13],0.6 mg/kg
same,inhibition (INH),[14],33%
same,clearance,[15],50.1 mL/min/kg
same,inhibition,[16],Active
same,inhibition in vivo at 3 mg/kg,[4],33%
COc1cc([C@@H](O)[C@@H](CCCc2ccccc2)Cn2ccc(CC(=O)O)n2)cc(OC)c1C,IC50,[1],32 nM
COc1cc([C@@H](O)[C@@H](CC2Cc3ccccc3C2)Cn2ccc(CCC(=O)O)c2)cc(OC)c1C,IC50,[1],86 nM
same,half-life,[2],0.25 h
same,half-life,[3],1.32 h
same,clearance,[15],20.5 mL/min/kg
same,inhibition,[17],Active
same,inhibition in vivo at 3 mg/kg,[18],47%
same,inhibition in vivo at 1 mg/kg,[19],30%
same,Bmax,[6],974 cpm
same,Bmax,[7],973 cpm
same,Bmax,[8],942 cpm
same,Bmax,[9],956 cpm
same,Bmax,[10]; tested as the 3H-labelled form,1030 cpm
same,Bmax,[11]; tested as the 3H-labelled form,942 cpm
same,Bmax,[12]; tested as the 3H-labelled form,1110 cpm
same,IC50,[20],0.16 nM
same,IC50,[21],0.19 nM
COc1cc([C@@H](O)[C@@H](CCCc2ccccc2)Cn2cc(CCC(=O)O)cn2)cc(OC)c1C,IC50,[1],34 nM
COc1cc([C@@H](O)[C@@H](CCCc2ccccc2)Cn2nc(C)c(CC(=O)O)c2C)cc(OC)c1C,IC50,[1],520 nM
COc1cc([C@@H](O)[C@@H](CCCc2cccs2)Cn2ccc(CCC(=O)O)c2)cc(OC)c1C,IC50,[1],45 nM
same,half-life,[2],< 0.25 h
same,half-life,[3],1.25 h
same,inhibition,[4],inactive
same,inhibition in vivo at 3 mg/kg,[5],70%
COc1cc([C@@H](O)[C@@H](CCCc2cccs2)Cn2ccc(CC(=O)O)c2)cc(OC)c1C,IC50,[1],29 nM
same,half-life,[2],< 0.25 h
same,half-life,[3],1.37 h
same,inhibition,[4],inactive
same,inhibition in vivo at 3 mg/kg,[5],70%
COc1cc(C(=O)C(CCCc2ccccc2)Cc2ccc(CC(=O)O)cc2)cc(OC)c1C (stereo not given),IC50,[1],460 nM
COc1cc([C@@H](O)[C@@H](CCCc2ccccc2)Cc2ccc(CC(=O)O)cc2)cc(OC)c1C,IC50,[1],61 nM
same,inhibition,[13],Dose-dependent effect
same,ED50,[13],0.97 mg/kg
same,inhibition,[22],Active
same,inhibition,[23],Active
COc1cc([C@@H](O)[C@@H](CC2Cc3ccccc3C2)Cn2ccc(CC(=O)O)c2)cc(OC)c1C,IC50,[1],61 nM
same,half-life,[2],0.567 h
same,half-life,[3],1.08 h
same,clearance,[15],19.2 mL/min/kg
same,inhibition,[17],Active
same,inhibition in vivo at 3 mg/kg,[24],52%
COc1cc([C@@H](O)[C@@H](CCCc2ccsc2)Cn2ccc(CC(=O)O)c2)cc(OC)c1C,IC50,[1],23 nM
same,half-life,[2],< 0.25 h
same,half-life,[3],1 h
same,clearance,[15],16.4 mL/min/kg
same,inhibition in vivo at 3 mg/kg,[16],75%
same,inhibition in vivo at 3 mg/kg,[4],23%
COc1cc(C(=O)N(CCCc2ccccc2)Cc2ccc(CC(=O)O)cc2)cc(OC)c1C,inhibition,[22],Active
same,inhibition,[23],inactive
same,Bmax,[6],3420 cpm
same,Bmax,[7],3560 cpm
same,Bmax,[8],2450 cpm
same,Bmax,[9],2740 cpm
COc1cc([C@@H](O)[C@@H](CCCc2ccccc2)Cn2ccc(CCC(=O)O)c2)cc(OC)c1C,IC50,[1],22 nM
COc1cc(C(=O)N(C/C=C/c2ccccc2)Cc2ccc(CC(=O)O)cc2)cc(OC)c1C,IC50,[1],> 1000 nM
same,half-life,[2],> 3.33 h
same,half-life,[3],2.72 h
COc1cc([C@@H](O)[C@@H](CCCc2ccccc2)Cn2cnc(CC(=O)O)c2)cc(OC)c1C,IC50,[1],180 nM
